Assay results from ChEMBL document CHEMBL4052823, “Extra Sugar on Vancomycin: New Analogues for Combating Multidrug-Resistant Staphylococcus aureus and Vancomycin-Resistant Enterococci” (J Med Chem, 2018).
Values after ≈ are worked out from the molar mass of the structure shown.

How the values were obtained:
Type in all cases: functional
[1] = test system: Staphylococcus aureus; experiment: Antibacterial activity against vancomycin/methicillin-susceptible Staphylococcus aureus Newman […] after 24 hrs by broth microdilution method
Outline: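 Broth microdilution in cation-adjusted Mueller-Hinton II broth. […] Each well received ~10^5 CFU of exponential-phase bacteria and was incubated at 37 °C for 24 h. MIC was taken as the lowest concentration giving complete growth inhibition, interpreted per CLSI.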

[2] = test system: Staphylococcus aureus; experiment: Antibacterial activity against healthcare-associated methicillin-resistant/vancomycin-intermediate Staphylococcus aureus Mu50 after 24 hrs by broth microdilution method; settings: Mu50, 24 h
Outline: (§1)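 Broth microdilution in cation-adjusted Mueller-Hinton II broth. DMSO stocks were diluted in broth and twofold serially from 128 to 0.0625 μg/mL or lower. Each well was inoculated with ~10^5 CFU of exponential-phase bacteria and incubated at 37 °C for 24 h. MIC was the lowest concentration giving complete growth inhibition, read per CLSI. Growth controls contained broth plus DMSO.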

[3] = test system: Enterococcus faecium; experiment: Antibacterial activity against glycopeptide-resistant Enterococcus faecium Efm-HS-0649 vanA after 24 hrs by broth microdilution method; settings: Efm-HS-0649, 24 h; outline: as §1
[4] = test system: Enterococcus faecium; experiment: Antibacterial activity against glycopeptide-resistant Enterococcus faecium Efm-HS-06188 vanA after 24 hrs by broth microdilution method; settings: Efm-HS-06188, 24 h; outline: as §1
[5] = test system: Enterococcus faecium; experiment: Antibacterial activity against glycopeptide-resistant Enterococcus faecium Efm-HS-0847 vanM after 24 hrs by broth microdilution method; settings: Efm-HS-0847, 24 h; outline: as §1
[6] = test system: Enterococcus faecium; experiment: Antibacterial activity against glycopeptide-resistant Enterococcus faecium Efm-HS-08257 vanM after 24 hrs by broth microdilution method; settings: Efm-HS-08257, 24 h; outline: as §1
[7] = test system: Enterococcus faecium; experiment: Antibacterial activity against glycopeptide-resistant Enterococcus faecium Efm-HS-vb01 vanB after 24 hrs by broth microdilution method; settings: Efm-HS-vb01, 24 h; outline: as §1

Row | SMILES | MIC90 [1] | MIC90 [2] | MIC [3] | MIC [4] | MIC [5] | MIC [6] | MIC [7]
1 | CCCCCCCCCCNCCN[C@@]1(C)C[C@H](O[C@H]2[C@H](Oc3c4cc5cc3Oc3ccc(cc3Cl)[C@@H](O)[C@@H](NC(=O)[C@@H](CC(C)C)NC)C(=O)N[C@@H](CC(N)=O)C(=O)N[C@H]5C(=O)N[C@H]3C(=O)N[C@H](C(=O)N[C@H](C(=O)O)c5cc(O)c(CNCCCNC(=O)[C@H](O)[C@@H](O)[C@H](O)[C@H](O)CO)c(O)c5-c5cc3ccc5O)[C@H](O)c3ccc(c(Cl)c3)O4)O[C@H](CO)[C@@H](O)[C@@H]2O)O[C@@H](C)[C@H]1O | 0.5 µg/mL (≈ 0.264 µM) | 1 µg/mL (≈ 0.527 µM) | 2 µg/mL (≈ 1.05 µM) | 4 µg/mL (≈ 2.11 µM) | 2 µg/mL (≈ 1.05 µM) | 0.12 µg/mL (≈ 0.0633 µM) | 2 µg/mL (≈ 1.05 µM)
2 | CCCCCCc1ccc(CN[C@@]2(C)C[C@H](O[C@H]3[C@H](Oc4c5cc6cc4Oc4ccc(cc4Cl)[C@@H](O)[C@@H](NC(=O)[C@@H](CC(C)C)NC)C(=O)N[C@@H](CC(N)=O)C(=O)N[C@H]6C(=O)N[C@H]4C(=O)N[C@H](C(=O)N[C@H](C(=O)O)c6cc(O)c(CN[C@H]7C(O)O[C@H](CO)[C@H](O)[C@@H]7O)c(O)c6-c6cc4ccc6O)[C@H](O)c4ccc(c(Cl)c4)O5)O[C@H](CO)[C@@H](O)[C@@H]3O)O[C@@H](C)[C@H]2O)cc1 (some centres undefined) | 0.25 µg/mL (≈ 0.138 µM) | 0.5 µg/mL (≈ 0.276 µM) | 8 µg/mL (≈ 4.41 µM) | 8 µg/mL (≈ 4.41 µM) | 32 µg/mL (≈ 17.6 µM) | 16 µg/mL (≈ 8.82 µM) | 1 µg/mL (≈ 0.551 µM)
3 | CN[C@H](CC(C)C)C(=O)N[C@H]1C(=O)N[C@@H](CC(N)=O)C(=O)N[C@H]2C(=O)N[C@H]3C(=O)N[C@H](C(=O)N[C@H](C(=O)NCCCN(C)C)c4cc(O)c(CNCCO[C@H]5O[C@H](CO)[C@@H](O)[C@H](O)[C@@H]5O)c(O)c4-c4cc3ccc4O)[C@H](O)c3ccc(c(Cl)c3)Oc3cc2cc(c3O[C@@H]2O[C@H](CO)[C@@H](O)[C@H](O)[C@H]2O[C@H]2C[C@](C)(NCc3ccc(-c4ccc(Cl)cc4)cc3)[C@H](O)[C@H](C)O2)Oc2ccc(cc2Cl)[C@H]1O | 2 µg/mL (≈ 1.02 µM) | 4 µg/mL (≈ 2.03 µM) | 0.5 µg/mL (≈ 0.254 µM) | 1 µg/mL (≈ 0.508 µM) | 2 µg/mL (≈ 1.02 µM) | 0.5 µg/mL (≈ 0.254 µM) | 4 µg/mL (≈ 2.03 µM)
4 | CN[C@H](CC(C)C)C(=O)N[C@H]1C(=O)N[C@@H](CC(N)=O)C(=O)N[C@H]2C(=O)N[C@H]3C(=O)N[C@H](C(=O)N[C@H](C(=O)O)c4cc(O)c(CNCCO)c(O)c4-c4cc3ccc4O)[C@H](O)c3ccc(c(Cl)c3)Oc3cc2cc(c3O[C@@H]2O[C@H](CO)[C@@H](O)[C@H](O)[C@H]2O[C@H]2C[C@](C)(NCc3ccc(OCc4cccc(-c5ccccc5)c4C)c(Cl)c3)[C@H](O)[C@H](C)O2)Oc2ccc(cc2Cl)[C@H]1O | 0.12 µg/mL (≈ 0.0651 µM) | 0.5 µg/mL (≈ 0.271 µM) | 1 µg/mL (≈ 0.543 µM) | 0.5 µg/mL (≈ 0.271 µM) | 2 µg/mL (≈ 1.09 µM) | 1 µg/mL (≈ 0.543 µM) | 1 µg/mL (≈ 0.543 µM)
5 | CN[C@H](CC(C)C)C(=O)N[C@H]1C(=O)N[C@@H](CC(N)=O)C(=O)N[C@H]2C(=O)N[C@H]3C(=O)N[C@H](C(=O)N[C@H](C(=O)O)c4cc(O)c(CNCCCNC(=O)[C@H](O)[C@@H](O)[C@H](O)[C@H](O)CO)c(O)c4-c4cc3ccc4O)[C@H](O)c3ccc(c(Cl)c3)Oc3cc2cc(c3O[C@@H]2O[C@H](CO)[C@@H](O)[C@H](O)[C@H]2O[C@H]2C[C@](C)(NCc3ccc4ccccc4c3)[C@H](O)[C@H](C)O2)Oc2ccc(cc2Cl)[C@H]1O | 1 µg/mL (≈ 0.539 µM) | 4 µg/mL (≈ 2.16 µM) | – | – | – | – | –
6 | C#Cc1ccc(CN[C@@]2(C)C[C@H](O[C@H]3[C@H](Oc4c5cc6cc4Oc4ccc(cc4Cl)[C@@H](O)[C@@H](NC(=O)[C@@H](CC(C)C)NC)C(=O)N[C@@H](CC(N)=O)C(=O)N[C@H]6C(=O)N[C@H]4C(=O)N[C@H](C(=O)N[C@H](C(=O)O)c6cc(O)c(CNCCCNC(=O)[C@H](O)[C@@H](O)[C@H](O)[C@H](O)CO)c(O)c6-c6cc4ccc6O)[C@H](O)c4ccc(c(Cl)c4)O5)O[C@H](CO)[C@@H](O)[C@@H]3O)O[C@@H](C)[C@H]2O)cc1 | 4 µg/mL (≈ 2.19 µM) | 8 µg/mL (≈ 4.38 µM) | – | – | – | – | –
7 | CN[C@H](CC(C)C)C(=O)N[C@H]1C(=O)N[C@@H](CC(N)=O)C(=O)N[C@H]2C(=O)N[C@H]3C(=O)N[C@H](C(=O)N[C@H](C(=O)O)c4cc(O)c(CNCCO)c(O)c4-c4cc3ccc4O)[C@H](O)c3ccc(c(Cl)c3)Oc3cc2cc(c3O[C@@H]2O[C@H](CO)[C@@H](O)[C@H](O)[C@H]2O[C@H]2C[C@](C)(NCc3ccc(-c4ccncc4)cc3)[C@H](O)[C@H](C)O2)Oc2ccc(cc2Cl)[C@H]1O | 0.5 µg/mL (≈ 0.296 µM) | 2 µg/mL (≈ 1.18 µM) | – | – | – | – | –
